Measurements gathered from unrelated publications.
Lines come from different studies, so protocols differ.
ST14: Suppressor of tumorigenicity 14 protein (ST14, Homo sapiens, UniProt Q9Y5Y6)
CDK2 with cyclin A2: Cyclin-dependent kinase 2, with cyclin A2 (CDK2, Homo sapiens, UniProt P24941)
PRKCH: Protein kinase C eta type (PRKCH, Homo sapiens, UniProt P24723)

| Structure (SMILES) | target | assay | conditions | endpoint | result |
| --- | --- | --- | --- | --- | --- |
| Cc1cc([C@@H](C)Nc2ccccc2C(=O)O)c2nc(N3CCC(F)(F)CC3)c(C#N)c(=O)n2c1 | Cyclin-dependent kinase 2 (CDK2, Homo sapiens, UniProt P24941) | binding, competition with immobilised ligand | 10 µM | remaining binding | 98% |
| CNc1ncc2c(/C=C/C(=O)N3CCC(OC)CC3)nn(Cc3cccc(C(F)(F)F)c3)c2n1 | Angiopoietin-1 receptor (TEK, Homo sapiens, UniProt Q02763) | enzyme activity, inhibitor, radiometric | 1 µM | remaining activity | 98% |
| CC(C)C(C)(NC(=O)[C@H](Cc1cscn1)NC(=O)CCc1ccccc1)C(=O)N[C@@H](CCCNC(=N)N)C(=O)c1nc2ccccc2s1 (stereo partly shown) | ST14 | enzyme activity, inhibitor | 0.1 µM | remaining activity | 83% |
| CC(=O)Nc1c(N)nc(SCC(=O)N/N=C/c2ccc([N+](=O)[O-])cc2)[nH]c1=O | CDK2 with cyclin A2 | enzyme activity, inhibitor | 1 nM | inhibition | 4.03% |
| COc1cc(-c2cncc3c2CN(C)Cc2cc(N4CCNCC4)ccc2-3)cc(OC)c1OC | PRKCH | enzyme activity, inhibitor | 1 µM | remaining activity | 115% |
| N=C(N)NCCC[C@H](NC(=O)[C@@H](NC(=O)[C@H](Cc1cscn1)NC(=O)CCc1ccccc1)C1CCCCC1)C(=O)c1nc2ccccc2s1 | ST14 | enzyme activity, inhibitor | 0.1 µM | remaining activity | 32% |
| CNC(=O)c1cc(Oc2ccc(NC(=O)Nc3ccc(Cl)c(C(F)(F)F)c3)cc2)ccn1 | CDK2 with cyclin A2 | enzyme activity, inhibitor | 200 pM | inhibition | 12.3% |
| N=C(N)NCCC[C@H](NC(=O)[C@H](CCC1CCCCC1)NC(=O)[C@H](Cc1cscn1)NC(=O)CCc1ccccc1)C(=O)c1nc2ccccc2s1 | ST14 | enzyme activity, inhibitor | 0.1 µM | remaining activity | 5% |
| CC(=O)Nc1c(N)nc(SCC(=O)NN)[nH]c1=O | CDK2 with cyclin A2 | enzyme activity, inhibitor | 200 pM | inhibition | 3.98% |
| C=CC(=O)N1CCC(COCC(=O)N2CCN(c3nc(-c4cnc(N)nc4C(F)F)nc(N4CCOC[C@@H]4C)n3)CC2)CC1 | PRKCH | binding, competition with immobilised ligand | 1 µM | remaining binding | 100% |
